Measurements reported in the EternaBench riboswitch data.

System: MS2 coat protein
Assay: apparent Kd, MS2 coat protein; higher = weaker binding; RNA-MaP array; FMN 200 µM where present
Outline: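 Stalled E. coli RNA polymerase produced the designs on Illumina sequencing-chip clusters. SNAP-549-labelled MS2 coat protein was added from 0.7 or 1.5 nM, doubling to 3 µM, without and then with constant ligand, in 100 mM Tris-HCl pH 7.5, 80 mM KCl, 4 mM MgCl2, BSA, DTT, yeast tRNA and Tween-20. The apparent Kd is the median of filtered per-cluster fits of green signal normalised to red-channel RNA signal and control-cluster median Fmax.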

[1] = designed as: OFF switch for flavin mononucleotide, no ligand
[2] = ligand present: flavin mononucleotide, designed as: OFF switch for flavin mononucleotide
[3] = designed as: ON switch for flavin mononucleotide, no ligand
[4] = ligand present: flavin mononucleotide, designed as: ON switch for flavin mononucleotide

Sequence | apparent Kd [1] [nM] | apparent Kd [2] [nM] | apparent Kd [3] [nM] | apparent Kd [4] [nM]
GGUACUCAAAGAGUACCAAUACGAACAUGAGGAUCACCCAUGUAGGAUAUGCUACUCGAAGAGUAGCAGAAGGACAUGUGCCUA | 16.9 | 113 |  | 
GAUCUGACAGGAUAUACAUGAGGAUCACCCAUGUGCGAGCUAGCGAAAGCUAGCUCAGGUAGAAGGGUCAGAUC | 12 | 16.4 |  | 
ACAUACAUUCGAGGAUAUCGGUGAGAAAUUUUACGAGAAGGCGAUUCAUGAUUUAUUAUUUUGGACAUGAGGAUCACCCAUGUA |  |  | 83.5 | 34.1
ACUAGAUGAGGAUAUACACAUUUUAGUGUUCCUCUAGAUUAACAUGAGGAUCACCCAUGUAGAAGGCAUCAUUA | 59.7 | 218 |  | 
AAAAGCCAAGGAUAUACAUGAGGAUCACCCAUGUAAGAAAUGGGCGCUACCGUUCCGUGUAGAAGGUGGGAAAA | 28.6 | 65 |  | 
CGCUCUAUAUAUUAGGCAAGAAUCAGAAGGCGUUACAUGAGGAUCACCCAUGUUUUGUAUAGUAACGAGGAUAUGAUAUGAGCG | 13.6 | 14.5 |  | 
UGCUGUGUCAGAGGAUAUACUCUAAUAAUCCAUUGCAAAUAGCGAUGGACAUGAGGAUCACCCAUGUAGAAGGCUGGCACAGCA | 70.2 | 152 |  | 
GCGUUGCACGAGAAGGCCAAUACAUGAGGAUCACCCAUGUUAAAAUGUUUUGGAGGAUAUCGAUCAUCUACAAUAAAGCAACGC | 12.6 | 11.6 |  | 
AAUAUGUUGCAGAAGGCCAUGGUGUGGUAGUGCCUCAUGACAUGAGGAUCACCCAUGUCUGUGAUGGAGGAUAUGCAAUAUAUU | 67.2 | 152 |  | 
GAGAAGAGGGAAGGAUAUACAUGAGGAUCACCCAUGUAGAUAGGUAUAAUAGGUUGUUGUAGUAUGUAGAAGGUCCGGUUUGUU | 18.9 | 22.5 |  | 
UGCAUGCUAGGAUAUACGAAACAUUAGGGUUCUUUGUAUGAACAUGAGGAUCACCCAUGUAGAAGGAGCGUGCU | 117 | 296 |  | 
GUCGAGUGAGGAUAUGGUGAGUAGUGCCUGAGCGCUGCUCACCAGAAGGCACAUGAGGAUCACCCAUGUAUGAC | 18.2 | 23.9 |  | 
UGACCCAUGACAUGAGAUGACAUGAGGAUCACCCAUGUUUACAAGGAUAUGUUGGUCAAAGGUCGGCAGAAGGUGUAAUGGGAU | 49 | 128 |  | 
UUUUACCGAGGAUAUACAUAUAAAUAAUAAUCCUCAUUAUUACAUGAGGAUCACCCAUGUAGAAGGCGGAUUUU | 89.2 | 66.8 |  | 
UCGCUGCGAGGAUAUACGUGCGCGCGCGCGCGCGCGCGCGUACAUGAGGAUCACCCAUGUAGAAGGCGCUCUGC | 39.7 | 36.6 |  | 
ACAUAAAUUCGAGGAUAUCGGUGAUAUAAUUUACGAGAAGGCGAUAAUUGUUAUAAACUUAUAGACAUGAGGAUCACCCAUGUA |  |  | 32.1 | 31.9
CAGCGAAAGUAGAAGGCAGUACUGAUACAGUACUGAGGAUAUACAUGAGGAUCACCCAUGUCCUUCAGCUGGAAAUAAAUAAAA | 5.9 | 50.9 |  | 
GUCUUGUCAGGAUAUCUUACAUAACAAUCGUAGUUACAAUUGGAGAAGGGACAUGAGGAUCACCCAUGUUAGCC | 18.7 | 21 |  | 
UUGGACGUCGUAGGAUAUGUAGGAUAUUCCUACAUGAGGAUCACCCAUGUUGACAUGGAAGAAGGACAUAAGGACGAUGUCCAU |  |  | 27.4 | 4.15
UUAGAAAGGUUAGGAUAUUAAUUAUUGUAUAGUAUGAUCUACAUGAGGAUCACCCAUGUUAAAUAUAAGAAGGAACGUUAGAUU | 57.1 | 54.8 |  | 
GCCUCAUAGUAGAAGGGACUUUUACAGUAAUGUUUUUAGUGUAAAUAACAUGAGGAUCACCCAUGUCAGGAUAUACUAAGAGGC | 5.82 | 6.35 |  | 
AUUGUAUGGGAAGGAUAUAGAAUAUUAUUUUAACAUGAGGAUCACCCAUGUAACCUUAUGUGUAGCUAGAAGGUCCGUUUGUUA | 308 | 409 |  | 
AUUUGACACGUAGGAUAUCGCUCUAAUUUAACACGAGAAGGACGUACAUGAGGAUCACCCAUGUUAAAUGGUGUAGUUUAUUUG | 82.1 | 164 |  | 
AUUAUUUAUAGUUAUUGGUAUUUUACAGAAGGUGAAAGUGUCACAUGAGGAUCACCCAUGUUCUUCAAGGAUAUGUUGUUAUAC |  |  | 64.2 | 11.6
UUGUUAAGAGGAUAUACAUGAGGAUCACCCAUGUGAGAAGUCCAGGGCGUAUUUUCUUGUAGAAGGUUUAGCCC | 25.1 | 15.8 |  | 
UAUUAAUAAUAAGGAUAUACGUCACUGCUUCGGCAGUGUGGUAAGAUCACAUGAGGAUCACCCAUGUAGAAGGAAUAUAAAAUU | 11.2 | 9.26 |  | 
GGGCCCGGUGUGAGGAUAUGCCCGGGUAAAUUUGGGCAGAAGGCACAUGAGGAUCACCCAUGUAAGCCGGGCCC | 13.9 | 13.8 |  | 
UUAACUCAUGUAGGAUAUGCAUGGCGAAGCUACGCAGAAGGACAUGAGGAUCACCCAUGUUCUAGCGUCUGGAAACAGAUGCAA | 67.9 | 359 |  | 

Sequence | apparent Kd [1] [nM] | apparent Kd [2] [nM] | apparent Kd [3] [nM] | apparent Kd [4] [nM]
AUAUAUAUAUCAGGAUAUGGACAGGCCUGUCCGUAUUGAGACAGUAACAUGAGGAUCACCCAUGUCCAGAAGGGAUCUAUAUAU | 40.5 | 49.4 |  | 
UGCUAGUCAGGAUAUACGAACAUGUCAAAAGACGUGAAGGGACAUGAGGAUCACCCAUGUAGAAGGGACUAGCC | 33.2 | 162 |  | 
CGGCCAUAUCGAGGAUAUAAGUCUAGGACAUGAGGAUCACCCAUGUAUGUCUUAGAAGGCGAUAUGGCCAGCCUGUUACAGGCA |  |  | 28.9 | 5.83
GAUGACAUGAGGAUCACCCAUGUGAUGGUUUGAGGUGGUUACAGAAGGGACGUAUAGUGGUGUGGUCAGGAUAUGUAGAAUCCU |  |  | 125 | 50.9
GGGAGACAUGAGGAUCACCCAUGUGAAAACGUGGCAGGAUAUGGAUGGAAACCAUACUGUCCAGAAGGGCCUUGUC |  |  | 47.4 | 37.8
UGAUAGGACAGAGGAUAUGCCGAUAGGAUCUACUAUCGAAGAAUCCUCACAUGAGGAUCACCCAUGUAGAAGGCUGUCCUAUCC | 8.68 | 39.5 |  | 
AGAUAACACCAGAAGGACAUGAGGAUCACCCAUGUAGGAUAUGGGCAUCACUCGAGAAAGAAACAACCAAAAGGACACGCGGUC |  |  | 51 | 8.36
GGGUACAUCGGAGGAUAUCAUGUAAAUACAUGAGGAUCACCCAUGUCGAUGGAGACAUCGGAGAUUGAGAAGGCCGAUUUACCG |  |  | 184 | 8.4
AAAAUGUGAGGAUAUCACGGAACUCCGCGUGACGGAGCUCCUGAGAAGGCACAUGAGGAUCACCCAUGUCCUGU | 52.8 | 276 |  | 
GUGUACAGAGGAUAUACAUAAGCUAGGAAACUAGCAACCUCACAUGAGGAUCACCCAUGUAGAAGGCUGUACAC | 189 | 59.6 |  | 
CAUUAAUUCAUUAUAGUUAUUAUACAGGAUAUGUUACAUGAGGAUCACCCAUGUUUUCAUGGUAAACAGAAGGGUAUAUCAAGU | 124 | 232 |  | 
GGAUGACAAAGUCAUCCUUAACGAACAUGAGGAUCACCCAUGUAGGAUAUGCAACUCAAAGAGUUGCAGAAGGACAUGUGCCUU | 35.9 | 238 |  | 
AGCAAGUAUACAUGAGGAUCACCCAUGUUUUUUAGGGUUUUCAGAAGGUACAUUUUGAGAUAGAGUAAGGAUAUGAAAUAUGCG |  |  | 101 | 45.7
ACAUGAGGAUGAGGAUAUUCAUACAUGAGGAUAGAAGAAGGCAUACAUGAGGAUCACCCAUGUAUACACAUGAGGAUCGCCCAU | 37.1 | 47.3 |  | 
GCAGAGCCUGACAUGAGGAUCACCCAUGUUAGAUUGUUAUGUCAGGAUAUUGUCUAGCAACUAGACAAGAAGGGAUGCUCUGCG |  |  | 341 | 27.8
GGUACUCAAAGAGUACCAAUACGAACAUGAGGAUCACCCAUGUAGGAUAUGCUACUCAAAGAGUAGCAGAAGGACAUGUGCCUG | 17.9 | 95.1 |  | 
AGGUCAACCACAGGAUAUGGCUAGCAUAGCUAGCCAGAAGGGUGGUCAUAUCCAUGUAAAUACAUGAGGAUCACCCAUGUAUCC |  |  | 209 | 79.8
CUUCAGUGAGGAUAUACAUAACGGGACGUUAAUAUCGUUAGGUAGAAGGCACAUGAGGAUCACCCAUGUUUAAA | 92 | 66 |  | 
AAGGAUAGAGGAUAUACAUAGAUACAGAUUCAUGUAAUCCUACAUGAGGAUCACCCAUGUAGAAGGCUAUCCUA | 15.8 | 58.3 |  | 
GUGGUCAGACAUGAGGAUCACCCAUGUGGAAUAAAUAAGGGUUAGGAUAUGCAAUAUAGGAUAUAGCAGAAGGGAUGGUUGGUG |  |  | 128 | 173
GGAGCACACAUUAACAUGAGGAUCACCCAUGUCAAAAGACAUGAGGAUAUGGAUCCGAAAAGGAUCCAGAAGGCAUGGUUCUCC |  |  | 365 | 19.6
GCCAGGCAUGUAGGAUAUCCAUUGCGUCGCGUUGGAGAAGGGCAGCACACAUGAGGAUCACCCAUGUGGUCACCCAUGUAGUGU | 612 | 594 |  | 
CUCAUGUGAGGAUAUCAGUAGUAAAAAAAUAAAAUUACUACUGAGAAGGCACAUGAGGAUCACCCAUGUGCCAA | 16.1 | 28.6 |  | 
UGGUGAUUUGUAGGAUAUGGAAAUAUAUUAUAACCAGAAGGACAUGAGGAUCACCCAUGUGAUAGAGUUUUUUUUUUUUCUCCU | 31.5 | 14.1 |  | 
UGGAACAUGGGAGGAUAUGGGAUGAUAACAUGAGGAUCACCCAUGUUAAAGAUGCCGAGAGGCAACUAGAAGGCCCAUGUUCCU |  |  | 368 | 60.5
GUAGCAAUCGGAGGAUAUUCAUGAAACAUGAGGAUCACCCAUGUUAAUUUGGGAGAAGGCCGAUUGCUACAAGAGCGAAAGCUC |  |  | 8.14 | 5.35
AUCCCGAUAGCAGGAUAUUUCUGCAGUUGUGGUUAGGUCGCCCUACAUGAGGAUCACCCAUGUAGAGAGAAGGGCUGUGGUAAU | 6.71 | 6.83 |  | 
